According to ChEMBL document CHEMBL1629494, “New amino acid esters of salicylanilides active against MDR-TB and other microbes” (Eur J Med Chem, 2010):

What was measured:
Klebsiella pneumoniae [1] = assay: Antibacterial activity against Klebsiella pneumoniae D11750/08 after 48 hrs by broth microdilution method; format: functional; conditions: D11750/08, 48 h
Method in brief: (§1)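 Broth microdilution following […], with twofold compound dilutions in Mueller-Hinton bouillon. Incubated 24 and 48 h at 35 °C in the dark in a humid atmosphere. MIC (IC80) was taken as ≥80% growth reduction versus control, read visually and photometrically.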

Mycobacterium avium [2] = assay: Antimycobacterial activity against multidrug-resistant Mycobacterium avium 330/88 after 21 days by micromethod; format: functional; conditions: 330/88, 504 h
Method in brief: (§2)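 Micromethod in Sula semisynthetic medium, with compounds added as DMSO solutions at 1000, 500, 250, 125, 62, 32, 16, 8, 4, 2, 1, 0.5, 0.25. Inoculum dilutions: H37Rv 10^-3; M. avium 330/88 10^-5; M. kansasii 235/80 10^-4; M. kansasii 6509/96 10^-5. Incubated at 37 °C, read at 14 and 21 days, and at 7 days for M. kansasii. MIC was the lowest concentration inhibiting growth.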

Lichtheimia corymbifera [3] = assay: Antifungal activity against Absidia corymbifera 272 after 48 hrs by broth microdilution method; format: functional; conditions: Lichtheimia corymbifera, 272, 48 h
Staphylococcus aureus [4] = assay: Antibacterial activity against methicillin-resistant Staphylococcus aureus H5996/08 after 48 hrs by broth microdilution method; format: functional; conditions: H5996/08, 48 h; method in brief: as §1
Lichtheimia corymbifera [5] = assay: Antifungal activity against Absidia corymbifera 272 after 24 hrs by broth microdilution method; format: functional; conditions: Lichtheimia corymbifera, 272, 24 h
Candida albicans [6] = assay: Antifungal activity against Candida albicans ATCC 44859 after 24 hrs by broth microdilution method; format: functional; conditions: ATCC 44859, 24 h
Candida tropicalis [7] = assay: Antifungal activity against Candida tropicalis 156 after 24 hrs by broth microdilution method; format: functional; conditions: Candida tropicalis, 156, 24 h
Staphylococcus aureus [8] = assay: Antibacterial activity against methicillin-resistant Staphylococcus aureus H5996/08 after 24 hrs by broth microdilution method; format: functional; conditions: H5996/08, 24 h; method in brief: as §1
Escherichia coli [9] = assay: Antibacterial activity against Escherichia coli CCM 4517 after 48 hrs by broth microdilution method; format: functional; conditions: CCM 4517, 48 h; method in brief: as §1
[10] = system: Mycobacterium tuberculosis; assay: Antimycobacterial activity against Mycobacterium tuberculosis H37Rv 331/88 after 14 days by micromethod; format: functional; conditions: H37Rv 331/88, 336 h; method in brief: as §2
Klebsiella pneumoniae [11] = assay: Antibacterial activity against Klebsiella pneumoniae D11750/08 after 24 hrs by broth microdilution method; format: functional; conditions: D11750/08, 24 h; method in brief: as §1
[12] = Selectivity index, ratio of IC50 for human PBMC to MIC for Mycobacterium tuberculosis H37Rv 331/88 after 14 days; format: functional
Method in brief: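 SI = PBMC IC50 (MTT cytotoxicity) divided by the MIC against the named M. tuberculosis strain. MIC taken after 14 days of incubation at 37 °C by the micromethod.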

Nakaseomyces glabratus [13] = assay: Antifungal activity against Candida glabrata 20/I after 24 hrs by broth microdilution method; format: functional
[14] = system: Mycobacterium tuberculosis; assay: Antimycobacterial activity against Mycobacterium tuberculosis H37Rv 331/88 after 21 days by micromethod; format: functional; conditions: H37Rv 331/88, 504 h; method in brief: as §2
[15] = system: Trichophyton mentagrophytes; assay: Antifungal activity against Trichophyton mentagrophytes after 48 hrs by broth microdilution method; format: functional
Escherichia coli [16] = assay: Antibacterial activity against Escherichia coli CCM 4517 after 24 hrs by broth microdilution method; format: functional; conditions: CCM 4517, 24 h; method in brief: as §1
Mycobacterium kansasii [17] = assay: Antimycobacterial activity against Mycobacterium kansasii 6509/96 after 14 days by micromethod; format: functional; conditions: 6509/96, 336 h; method in brief: as §2
Aspergillus fumigatus [18] = assay: Antifungal activity against Aspergillus fumigatus 231 after 24 hrs by broth microdilution method; format: functional; conditions: Aspergillus fumigatus, 231, 24 h
Candida tropicalis [19] = assay: Antifungal activity against Candida tropicalis 156 after 48 hrs by broth microdilution method; format: functional; conditions: Candida tropicalis, 156, 48 h
Mycobacterium kansasii [20] = assay: Antimycobacterial activity against Mycobacterium kansasii 6509/96 after 21 days by micromethod; format: functional; conditions: 6509/96, 504 h; method in brief: as §2
Pichia kudriavzevii [21] = assay: Antifungal activity against Candida krusei E28 after 48 hrs by broth microdilution method; format: functional; conditions: E28, 48 h
Mycobacterium avium [22] = assay: Antimycobacterial activity against multidrug-resistant Mycobacterium avium 330/88 after 14 days by micromethod; format: functional; conditions: 330/88, 336 h; method in brief: as §2
Nakaseomyces glabratus [23] = assay: Antifungal activity against Candida glabrata 20/I after 48 hrs by broth microdilution method; format: functional
PBMC = assay: Cytotoxicity against human PBMC after 24 hrs by MTT assay; format: cell-based
Method in brief: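 Human peripheral blood mononuclear cells in RPMI-1640 with 10% fetal calf serum, 2 mM L-glutamine and gentamicin, 37 °C, 5% CO2. Seeded at 1.5–2.0 × 10⁵ cells/well. After 24 h, treated overnight in serum-free medium. Viability by MTT (2 mg/mL, 4 h); formazan dissolved in DMSO; OD540 minus OD620. Cytotoxicity % = [1 − OD treated/OD control] × 100; IC50 from dose-response curves. Four parallels, two independent experiments.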

Staphylococcus aureus [24] = assay: Antibacterial activity against Staphylococcus aureus CCM 4516/08 after 24 hrs by broth microdilution method; format: functional; conditions: CCM 4516/08, 24 h; method in brief: as §1
[25] = system: Mycobacterium tuberculosis; assay: Antimycobacterial activity against drug-sensitive Mycobacterium tuberculosis; format: functional
[26] = system: Staphylococcus epidermidis; assay: Antibacterial activity against Staphylococcus epidermidis H6966/08 after 48 hrs by broth microdilution method; format: functional; conditions: H6966/08, 48 h; method in brief: as §1
Enterococcus sp. [27] = assay: Antibacterial activity against Enterococcus sp. J14365/08 after 48 hrs by broth microdilution method; format: functional; conditions: J14365/08, 48 h; method in brief: as §1
Trichosporon beigelii [28] = assay: Antifungal activity against Trichosporon beigelii 1188 after 24 hrs by broth microdilution method; format: functional; conditions: Trichosporon beigelii, 1188, 24 h
Staphylococcus aureus [29] = assay: Antibacterial activity against Staphylococcus aureus CCM 4516/08 after 48 hrs by broth microdilution method; format: functional; conditions: CCM 4516/08, 48 h; method in brief: as §1
Mycobacterium kansasii [30] = assay: Antimycobacterial activity against Mycobacterium kansasii 235/80 after 14 days by micromethod; format: functional; conditions: 235/80, 336 h; method in brief: as §2
Mycobacterium kansasii [31] = assay: Antimycobacterial activity against Mycobacterium kansasii 235/80 after 21 days by micromethod; format: functional; conditions: 235/80, 504 h; method in brief: as §2
[32] = system: Staphylococcus epidermidis; assay: Antibacterial activity against Staphylococcus epidermidis H6966/08 after 24 hrs by broth microdilution method; format: functional; conditions: H6966/08, 24 h; method in brief: as §1
Enterococcus sp. [33] = assay: Antibacterial activity against Enterococcus sp. J14365/08 after 24 hrs by broth microdilution method; format: functional; conditions: J14365/08, 24 h; method in brief: as §1
Aspergillus fumigatus [34] = assay: Antifungal activity against Aspergillus fumigatus 231 after 48 hrs by broth microdilution method; format: functional; conditions: Aspergillus fumigatus, 231, 48 h
Candida albicans [35] = assay: Antifungal activity against Candida albicans ATCC 44859 after 48 hrs by broth microdilution method; format: functional; conditions: ATCC 44859, 48 h
Pichia kudriavzevii [36] = assay: Antifungal activity against Candida krusei E28 after 24 hrs by broth microdilution method; format: functional; conditions: E28, 24 h
[37] = system: Trichophyton mentagrophytes; assay: Antifungal activity against Trichophyton mentagrophytes after 24 hrs by broth microdilution method; format: functional
Mycobacterium avium [38] = assay: Antimycobacterial activity against Mycobacterium avium; format: functional
Trichosporon beigelii [39] = assay: Antifungal activity against Trichosporon beigelii 1188 after 48 hrs by broth microdilution method; format: functional; conditions: Trichosporon beigelii, 1188, 48 h
[40] = Lipophilicity, log P of the compound; format: physicochemical; conditions: octanol/water
Mycobacterium kansasii [41] = assay: Antimycobacterial activity against Mycobacterium kansasii 6509/96 after 7 days by micromethod; format: functional; conditions: 6509/96, 168 h; method in brief: as §2
Mycobacterium kansasii [42] = assay: Antimycobacterial activity against Mycobacterium kansasii 235/80 after 7 days by micromethod; format: functional; conditions: 235/80, 168 h; method in brief: as §2
Mycobacterium kansasii [43] = assay: Antimycobacterial activity against Mycobacterium kansasii; format: functional

CC(=O)N[C@@H](Cc1ccccc1)C(=O)Oc1ccc(Br)cc1C(=O)Nc1ccc(C(F)(F)F)cc1
1 µM: MIC [25] | MIC (Mycobacterium avium [38]) | MIC (Mycobacterium kansasii [41]) | MIC (Mycobacterium kansasii [43])
2 µM: MIC (Mycobacterium kansasii [17]) | MIC (Mycobacterium kansasii [20]) | MIC (Mycobacterium kansasii [30]) | MIC (Mycobacterium kansasii [31])
125 µM: MIC (Staphylococcus aureus [4]) | MIC (Candida tropicalis [7]) | MIC (Nakaseomyces glabratus [13]) | MIC (Pichia kudriavzevii [21]) | MIC (Enterococcus sp. [27])
5.19: logP [40]
0.25 µM: MIC [10]
4 µM: MIC (Mycobacterium avium [2]) | MIC (Mycobacterium avium [22])
7.81 µM: MIC (Lichtheimia corymbifera [5]) | MIC (Staphylococcus aureus [8]) | MIC [15]
15.6 µM: MIC (Lichtheimia corymbifera [3]) | MIC (Aspergillus fumigatus [18]) | MIC (Trichosporon beigelii [28]) | MIC [32] | MIC (Enterococcus sp. [33]) | MIC (Pichia kudriavzevii [36])
3.9 µM: MIC (Staphylococcus aureus [24]) | MIC [37]
500 µM: MIC (Escherichia coli [9]) | MIC (Nakaseomyces glabratus [23]) | MIC (Candida albicans [35])
48.7 µM: IC50 (PBMC)
194.8: Selectivity Index [12]
> 500 µM: MIC (Klebsiella pneumoniae [1]) | MIC (Klebsiella pneumoniae [11])
0.5 µM: MIC [14] | MIC (Mycobacterium kansasii [42])
62.5 µM: MIC [26]
250 µM: MIC (Escherichia coli [16]) | MIC (Candida tropicalis [19])
31.2 µM: MIC (Candida albicans [6]) | MIC (Staphylococcus aureus [29]) | MIC (Aspergillus fumigatus [34]) | MIC (Trichosporon beigelii [39])

CC(=O)N[C@@H](Cc1ccccc1)C(=O)Oc1ccc(Cl)cc1C(=O)Nc1ccc(Br)cc1
1 µM: MIC [25] | MIC (Mycobacterium avium [38]) | MIC (Mycobacterium kansasii [43])
4 µM: MIC (Mycobacterium kansasii [17]) | MIC (Mycobacterium avium [22]) | MIC (Mycobacterium kansasii [30]) | MIC (Mycobacterium kansasii [31]) | MIC (Mycobacterium kansasii [41]) | MIC (Mycobacterium kansasii [42])
8 µM: MIC (Mycobacterium avium [2]) | MIC (Mycobacterium kansasii [20])
125 µM: MIC (Lichtheimia corymbifera [5]) | MIC (Candida albicans [6]) | MIC (Aspergillus fumigatus [18]) | MIC (Trichosporon beigelii [28]) | MIC (Pichia kudriavzevii [36])
> 125 µM: MIC (Lichtheimia corymbifera [3]) | MIC (Candida tropicalis [7]) | MIC (Nakaseomyces glabratus [13]) | MIC [15] | MIC (Candida tropicalis [19]) | MIC (Pichia kudriavzevii [21]) | MIC (Nakaseomyces glabratus [23]) | MIC (Aspergillus fumigatus [34]) | MIC (Candida albicans [35]) | MIC [37] | MIC (Trichosporon beigelii [39])
4.83: logP [40]
2 µM: MIC [10] | MIC [14]
